# Source: PubChem BioAssay
# TAG inh – reduces triacylglycerol accumulation in H9c2 cells | Nile Red lipid (TAG) fluorescence; cells loaded with 200 µM oleic acid | inhibition, % at 12.5 µM | 230,000 compounds, 0.66% hits | AID 651582;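 active = pattern-corrected inhibition of lipid staining of at least 50% with the nuclear-stain viability signal not falling by more than 50%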;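 also: 0% = DMSO wells and 100% = triacsin C control wells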
# CXCR6 inh – blocks human CXCR6 beta-arrestin recruitment; inhibition, % at 20 µM; O00574; CHO-K1 PathHunter CXCR6 beta-arrestin, luminescence; 360,000 compounds, 0.36% hits; in the data active = inhibition above about 34%, passing the limit was not always enough;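 also: antagonist mode with CXCL16 agonist at 10 nM final; 0% = 10 nM CXCL16 with DMSO and 100% = unstimulated wells without agonist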
# Target sequence (O00574 whole entry, looked up): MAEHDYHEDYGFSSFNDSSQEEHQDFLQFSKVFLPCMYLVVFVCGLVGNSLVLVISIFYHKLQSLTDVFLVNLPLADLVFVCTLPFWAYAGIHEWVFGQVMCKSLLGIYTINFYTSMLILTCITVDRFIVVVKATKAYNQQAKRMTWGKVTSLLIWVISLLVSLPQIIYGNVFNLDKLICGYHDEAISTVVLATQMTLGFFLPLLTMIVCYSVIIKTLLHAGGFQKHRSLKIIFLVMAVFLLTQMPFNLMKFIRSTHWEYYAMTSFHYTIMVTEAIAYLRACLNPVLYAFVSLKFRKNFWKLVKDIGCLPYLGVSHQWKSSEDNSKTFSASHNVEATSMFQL
# CCR6 antagonist – CCR6 (human) receptor antagonism | P51684 | CHO-K1 CCR6 PathHunter beta-arrestin, luminescence, CCL20-stimulated | inhibition, % at 20 µM | 340,000 compounds, 0.49% hits | AID 493098;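 active = compounds whose inhibition of the agonist-driven luminescence signal at 20 µM reaches about 50%, limit read from the data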;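 also: cells stimulated with CCL20 at 14 nM final; plate controls were DMSO with CCL20 for no effect and DMSO without agonist for full effect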
# APJ ag – activates the human apelin receptor APJ. P35414. CHO-K1 APJ PathHunter beta-arrestin, luminescence; 0% DMSO wells, 100% apelin. activation, % at 20 µM. 330,000 compounds, 0.11% hits. AID 2520;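 active = activation more than six SD over the plate average, tested at 20 µM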;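 also: 0% = DMSO alone and 100% = apelin-13 at 10 nM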
#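 assay system = CHO-K1 APJ beta-arrestin complementation cell line | input = cell density 1000 per well | dosing = compound 20 µM once, DMSO 1% | timing = compound 90 min 25 °C, reagent 1 h | measured by = luminescence from split beta-galactosidase complementation, Galacton Star/Emerald II substrate | read-out basis = APJ agonist activity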
# EBI2 antag – EBI2 (human) antagonism | P32249 | EBI2 beta-arrestin recruitment, luminescence, 7a,25-OHC stimulated | inhibition, % at 5 µM | 360,000 compounds, 0.81% hits; in the data active = inhibition above about 38%;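 also: enzyme fragment complementation signal reports receptor beta-arrestin coupling in cells; 0% = agonist plus DMSO wells and 100% = wells without agonist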
# APJ antag – blocks the human apelin receptor APJ; 330,000 compounds, 0.32% hits; P35414; CHO-K1 APJ beta-arrestin complementation, luminescence; inhibition, % at 20 µM;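 active = inhibition above about 40% at 20 µM, limit read from the data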;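 also: cells challenged with 10 nM apelin-13 agonist together with compound; plate controls were apelin-13 plus DMSO wells for no effect and DMSO wells lacking apelin-13 for full effect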
# * = called active by the depositor; nt = no result shown. Rows were chosen to be rich in hits. Some 1.9% of all compounds tested hit in one or more screens of this group.
SMILES,TAG inh,CXCR6 inh,CCR6 antagonist,APJ ag,EBI2 antag,APJ antag
ON1C2CCCCC2N(O)C1c1ccccc1F (configuration not stated),1,24,80*,-8,-13,24
CC1(C)C(C(=O)N2CCN(c3ccc(Cl)cc3)CC2)C1(C)C,nt,-3,10,0,6,-18
O=C1C=CC(=O)C=C1,-3,-4,79*,-1,-9,-2
CC1=CC(C)CC(C)OC(=O)CC(c2ccc(O)cc2)NC(=O)C(Cc2c(Br)[nH]c3ccccc23)N(C)C(=O)C(C)NC(=O)C(C)C1 (configuration not stated),98*,10,19,nt,-34,nt
CC1=Nc2ccccc2/C1=C/c1c(O)[nH]c(=O)[nH]c1=O,1,8,-2,-3,-1,13
C=C1C(=O)OC2CC(C)C3C=CC(=O)C3(C)C(O)C12 (configuration not stated),72,29,47,nt,47*,nt
CC1CCC(C(C)C)C(OC(=O)Cn2c(COc3ccccc3)[n+](C)c3ccccc32)C1 (configuration not stated),104*,-11,22,-4,3,-8
CN1C(=O)NC(=O)/C(=C\C=C\c2ccccc2[N+](=O)[O-])C1=O,nt,nt,41,2,nt,-22
N#Cc1cn(C2OC(CO)C(O)C2O)c2ncnc(N)c12 (configuration not stated),90*,0,4,nt,11,nt
O=C(Cn1c(=O)n(CC2CS2)c2ccccc21)N1CCCCCC1 (configuration not stated),0,-5,62*,-5,-9,8
CCC1(c2ccccc2)C(=O)N(COC)C(=O)N(COC)C1=O,-1,-3,0,-2,10,1
OC[C@@H](O)CCl,nt,nt,nt,-4,nt,11
CC12CCC3C(CCC4CC(=O)C(C(O)C(F)(F)F)CC43C)C1CCC2O (configuration not stated),-17,-2,11,nt,-9,nt
COC(=O)C1=C(c2ccc(-c3ccccc3)c(F)c2)C[C@@H]2CC[C@H]1N2C(=O)N1CCC(C)CC1,-8,41*,28,-4,33,14
N#Cc1c(Br)n(C2OC(CO)C(O)C2O)c2ncnc(N)c12 (configuration not stated),52*,-6,1,nt,-7,nt
O=C(NCC1=C(c2ccc3ccccc3c2)C[C@@H]2CC[C@H]1N2Cc1ccco1)c1cccnc1,3,4,nt,nt,7,nt
O=C(N/N=C\C1C(=O)NC(=S)N(c2ccccc2)C1=O)c1ccc(O)cc1 (configuration not stated),4,4,62*,-6,-10,-9
O=C1C2C3CCC(O3)C2C(=O)N1CCO (configuration not stated),nt,-2,-5,-1,-7,6
CC12CCCCC1N(O)CN2O (configuration not stated),nt,5,60*,-1,4,18
NC(=O)c1c(Br)n(C2OC(CO)C(O)C2O)c2ncnc(N)c12 (configuration not stated),43,-2,8,nt,-2,nt
CC1CN2C(=O)C1(c1ccccc1)C(=O)NC2=S (configuration not stated),11,-3,nt,nt,-10,nt
O=C1C(=O)c2cccc3cccc1c23,nt,44*,67*,-13,57*,63*
CCN1/C(=C/C=C/C2=[N+](CC)c3ccccc3C2(C)C)C(C)(C)c2ccccc21,-360,56*,nt,nt,16,nt
CCCC1CCCCC12C(=O)NC(=O)NC2=O (configuration not stated),-16,-2,1,nt,4,nt
COc1ccc(CCn2c(O)c(C=NCc3cccnc3)c(=O)[nH]c2=O)cc1OC,-7,5,13,0,-6,7
SMILES,TAG inh,CXCR6 inh,CCR6 antagonist,APJ ag,EBI2 antag,APJ antag
C=C1C(C)C2C(Cc3ccccc3)NC(=O)C23C(OC(C)=O)C=CC(C)(O)CC(C)CC=CC3C1O (configuration not stated),98*,-2,28,nt,-51,nt
CCOC(=O)c1c(N)n(CCCOC(=O)c2ccco2)c2nc3ccccc3nc12,53*,-4,11,9,-5,-48
Cc1cc(OC(C)C(=O)NCc2ccncc2)c2c3c(c(=O)oc2c1)CCC3 (configuration not stated),nt,-2,-1,0,0,3
O=C1NC(=O)N(CCc2ccc(F)cc2)C(=O)/C1=C\C=C\c1ccccc1,20,-7,-24,nt,48*,nt
CN1/C(=C\C=C2C(=O)NC(=O)NC2=O)C(C)(C)c2ccccc21,-6,-2,10,-2,0,22
O=c1c2ccccc2[se]n1-c1ccccc1,-2,-3,15,-1,62*,-3
COC(=O)C1=C(c2cccc(OC)c2OC)C[C@@H]2CC[C@H]1N2C(=O)NCc1cccc2ccccc12,-4,5,11,-7,2,-6
COC(=O)C1=C(c2ccc(OCc3ccccc3)cc2)C[C@@H]2CC[C@H]1N2C(=O)NCc1ccc(OC)cc1,4,6,nt,nt,24,nt
CC(C)OCCCNC(=O)c1c(N)n(Cc2cccs2)c2nc3ccccc3nc12,17,-1,-11,-5,71*,21
CC1CCN(C(CC(=O)c2ccccc2)C(=O)c2ccccc2)CC1 (configuration not stated),-5,30,65*,nt,15,nt
O=C(O)c1cccc(NC(=O)N2C[C@H]3C[C@@H](C2)c2cccc(=O)n2C3)c1,nt,-2,8,-3,-2,8
CC(C)[C@]12CC(=O)[C@H](C)[C@H]1C2,nt,-4,-3,0,-1,-24
CN1/C(=C\C=C\C2=[N+](C)c3ccc4ccccc4c3C2(C)C)C(C)(C)c2ccccc21,nt,nt,nt,-5,nt,43*
O=C(c1cc2cc(F)ccc2[nH]1)N1CCC2(CC1)OCCO2,nt,-4,4,4,41,-53
CN(C)c1ccc(/C=C/C=C2/C(=O)NC(=O)N(c3ccccc3)C2=O)cc1,64,46*,66*,nt,27,nt
CN1/C(=C\C=Nc2ccccc2)C(C)(C)c2ccccc21,-72,-6,6,1,14,-15
O=C1NC(=O)C(=Cc2ccc(-c3ccc(Cl)cc3)o2)C(=O)N1,11,50*,71*,24,21,-2
C=C(C)C(Cc1c(OC)ccc(C(=O)/C=C/c2ccc(O)cc2)c1O)OO (configuration not stated),nt,8,8,4,24,-4
O=C1NC(=O)N(c2ccccc2)C(=O)/C1=C/C=C/c1ccco1,-2,9,22,0,-1,-29
CN1C(=O)C(=Cc2ccc(N3CCOCC3)o2)C(=O)N(C)C1=S,-7,3,57*,-5,2,42*
